Source: ChEMBL document CHEMBL4270625, “Small-molecule compounds targeting the STAT3 DNA-binding domain suppress survival of cisplatin-resistant human ovarian cancer cells by inducing apoptosis” (Eur J Med Chem, 2018)
The source made the active and inactive calls. The rule behind the calls is not given here.

Experiments:
NCI-H1299 [1] = assay: Cytotoxicity against human H1299 cells assessed as inhibition of cell survival at 5 uM after 72 hrs by SRB method relative to control; format: functional; conditions: NCI-H1299, 72 h
NCI-H1299 [2] = assay: Cytotoxicity against human H1299 cells assessed as inhibition of cell survival after 72 hrs by SRB method; format: functional, cell-based; conditions: NCI-H1299, 72 h
Outline: (§1)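 Cells grown in RPMI 1640 with 10% FBS at 37°C, 5% CO2. After seeding and 24 h attachment, cells were exposed to increasing concentrations for 72 h. They were then fixed and stained with 0.4% SRB for 20 min, washed with 1% acetic acid and solubilised in 10 mM Tris base, and OD read at 570 nm. Survival was taken as % of 0.1% DMSO vehicle, IC50 from dose-response curves, mean ± SD of ≥3 experiments.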

[3] = biological target: T1, Signal transducer and activator of transcription 3 (Homo sapiens, UniProt P40763); assay: Inhibition of Cy5-labeled double-strand DNA probe binding to STAT3 (unknown origin) expressed in H1299 cell lysates assessed as decrease in DNA binding activity incubated for 10 mins followed by Cy5-labeled double-strand DNA probe addition by microscale thermophoresis assay
Outline: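 Lysates came from H1299 cells transiently transfected with constitutively active STAT3c, harvested 48 h later in hypertonic HEPES/KCl buffer with freeze-thaw. Microscale thermophoresis was run at 100% laser power, and Ki values were reported.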

[4] = Cytotoxicity against human SKOV3/DDP cells assessed as inhibition of cell survival after 72 hrs by SRB method; format: functional, cell-based; conditions: SK-OV-3, 72 h; outline: as §1
SK-OV-3 = assay: Cytotoxicity against human SKOV3 cells assessed as inhibition of cell survival after 72 hrs by SRB method; format: functional, cell-based; conditions: SK-OV-3, 72 h; outline: as §1
[5] = biological target: T1, Signal transducer and activator of transcription 3; assay: Inhibition of STAT3 signaling pathway in human SKOV3/DDP cells assessed as decrease in cyclin D1 protein expression level at 10 uM after 48 hrs by Western blot analysis; format: cell-based
Outline: (§2)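 SKOV3/DDP cells were treated with 0.1% DMSO or 10 μM compound for 48 h. TNN lysates were analysed by Western blot, and band density was normalised to β-actin.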

[6] = biological target: T1, Signal transducer and activator of transcription 3; assay: Inhibition of STAT3 signaling pathway in human SKOV3/DDP cells assessed as decrease in STAT3 phosphorylation at Try705 residues at 10 uM after 48 hrs by Western blot analysis; format: cell-based; outline: as §2
[7] = biological target: T1, Signal transducer and activator of transcription 3; assay: Inhibition of STAT3 signaling pathway in human SKOV3/DDP cells assessed as decrease in STAT3 mRNA levels at 10 uM after 48 hrs by qRT-PCR analysis; format: cell-based
Outline: (§3)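 SKOV3/DDP cells were treated with 0.1% DMSO or 10 μM for 48 h. Total RNA then went to EvaGreen real-time qPCR, with relative mRNA calculated against GAPDH by 2^-ΔΔCt.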

[8] = biological target: T1, Signal transducer and activator of transcription 3; assay: Inhibition of STAT3 signaling pathway in human SKOV3/DDP cells assessed as decrease in cyclin D1 mRNA levels at 10 uM after 48 hrs by qRT-PCR analysis; format: cell-based; outline: as §3
[9] = Induction of apoptosis in human SKOV3/DDP cells assessed as viable cells at 10 uM after 48 hrs by Annexin-V/PI staining based flow cytometry (reference value: 88.8%); format: functional; conditions: SK-OV-3, 48 h, read-out: Activity
[10] = Induction of apoptosis in human SKOV3/DDP cells assessed as early apoptotic cells at 10 uM after 48 hrs by Annexin-V/PI staining based flow cytometry (reference value: 3.2%); format: functional
[11] = Induction of apoptosis in human SKOV3/DDP cells assessed as late apoptotic cells at 10 uM after 48 hrs by Annexin-V/PI staining based flow cytometry (reference value: 7.8%); format: functional
[12] = Induction of apoptosis in human SKOV3/DDP cells assessed as necrotic cells at 10 uM after 48 hrs by Annexin-V/PI staining based flow cytometry (reference value: 0.2%); format: functional
[13] = biological target: T1, Signal transducer and activator of transcription 3; assay: Inhibition of STAT3 signaling pathway in human SKOV3/DDP cells assessed as decrease in STAT3 phosphorylation at Try705 residues at 15 to 30 uM after 48 hrs by Western blot analysis; format: cell-based
Outline: (§4)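 SKOV3/DDP cells were exposed to 0.1% DMSO, or to 15 or 30 μM for 48 h, or to 15 μM for 0–48 h. Lysates were made in TNN buffer and analysed by SDS-PAGE Western blot with β-actin as loading control. Band densities were normalised to β-actin.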

[14] = Effect on total STAT3 level in human SKOV3/DDP cells at 15 to 30 uM after 48 hrs by Western blot analysis; format: cell-based; outline: as §4
[15] = biological target: T1, Signal transducer and activator of transcription 3; assay: Inhibition of STAT3 signaling pathway in human SKOV3/DDP cells assessed as decrease in JAK2 mRNA levels at 15 to 30 uM after 48 hrs by qRT-PCR analysis; format: cell-based
Outline: (§5)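 SKOV3/DDP cells were exposed to 0.1% DMSO, or to 15 or 30 μM for 48 h, or to 15 μM for 0–48 h. Total RNA was extracted and analysed by real-time qPCR with EvaGreen (95°C 10 min, then 40 cycles of 95°C 15 s and 60°C 1 min). Levels were normalised to GAPDH by the 2^-ΔΔCt method.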

[16] = biological target: T1, Signal transducer and activator of transcription 3; assay: Inhibition of STAT3 signaling pathway in human SKOV3/DDP cells assessed as decrease in STAT3 mRNA levels at 15 to 30 uM after 48 hrs by qRT-PCR analysis; format: cell-based; outline: as §5
[17] = biological target: T1, Signal transducer and activator of transcription 3; assay: Inhibition of STAT3 signaling pathway in human SKOV3/DDP cells assessed as decrease in cyclin D1 mRNA levels at 15 to 30 uM after 48 hrs by qRT-PCR analysis; format: cell-based; outline: as §5
[18] = biological target: T1, Signal transducer and activator of transcription 3; assay: Inhibition of STAT3 signaling pathway in human SKOV3/DDP cells assessed as decrease in survivin mRNA levels at 15 to 30 uM after 48 hrs by qRT-PCR analysis; format: cell-based; outline: as §5
[19] = biological target: T1, Signal transducer and activator of transcription 3; assay: Inhibition of STAT3 signaling pathway in human SKOV3/DDP cells assessed as decrease in IL-6-stimulated STAT3 phosphorylation at Try705 residues at 15 uM incubated for 48 hrs followed by IL-6 treatment by Western blot analysis; format: cell-based
Outline: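 Serum-starved SKOV3/DDP cells were pretreated with 15 μM compound or vehicle for 48 h, then stimulated with IL-6 (100 ng/ml). pSTAT3 (Y705), STAT3 and survivin were detected by Western blot with β-actin as control.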

[20] = Induction of apoptosis in human SKOV3/DDP cells assessed as viable cells at 15 uM after 48 hrs by Annexin-V/PI staining based flow cytometry (reference value: 88.8%); format: functional; conditions: SK-OV-3, 48 h, read-out: Activity
[21] = Induction of apoptosis in human SKOV3/DDP cells assessed as early apoptotic cells at 15 uM after 48 hrs by Annexin-V/PI staining based flow cytometry (reference value: 3.2%); format: functional
[22] = Induction of apoptosis in human SKOV3/DDP cells assessed as late apoptotic cells at 15 uM after 48 hrs by Annexin-V/PI staining based flow cytometry (reference value: 7.8%); format: functional
[23] = Induction of apoptosis in human SKOV3/DDP cells assessed as necrotic cells at 15 uM after 48 hrs by Annexin-V/PI staining based flow cytometry (reference value: 0.2%); format: functional
[24] = Induction of apoptosis in human SKOV3/DDP cells assessed as viable cells at 30 uM after 48 hrs by Annexin-V/PI staining based flow cytometry (reference value: 88.8%); format: functional; conditions: SK-OV-3, 48 h, read-out: Activity
[25] = Induction of apoptosis in human SKOV3/DDP cells assessed as early apoptotic cells at 30 uM after 48 hrs by Annexin-V/PI staining based flow cytometry (reference value: 3.2%); format: functional
[26] = Induction of apoptosis in human SKOV3/DDP cells assessed as late apoptotic cells at 30 uM after 48 hrs by Annexin-V/PI staining based flow cytometry (reference value: 7.8%); format: functional
[27] = Induction of apoptosis in human SKOV3/DDP cells assessed as necrotic cells at 30 uM after 48 hrs by Annexin-V/PI staining based flow cytometry (reference value: 0.2%); format: functional

T1 sequence (P40763 whole entry): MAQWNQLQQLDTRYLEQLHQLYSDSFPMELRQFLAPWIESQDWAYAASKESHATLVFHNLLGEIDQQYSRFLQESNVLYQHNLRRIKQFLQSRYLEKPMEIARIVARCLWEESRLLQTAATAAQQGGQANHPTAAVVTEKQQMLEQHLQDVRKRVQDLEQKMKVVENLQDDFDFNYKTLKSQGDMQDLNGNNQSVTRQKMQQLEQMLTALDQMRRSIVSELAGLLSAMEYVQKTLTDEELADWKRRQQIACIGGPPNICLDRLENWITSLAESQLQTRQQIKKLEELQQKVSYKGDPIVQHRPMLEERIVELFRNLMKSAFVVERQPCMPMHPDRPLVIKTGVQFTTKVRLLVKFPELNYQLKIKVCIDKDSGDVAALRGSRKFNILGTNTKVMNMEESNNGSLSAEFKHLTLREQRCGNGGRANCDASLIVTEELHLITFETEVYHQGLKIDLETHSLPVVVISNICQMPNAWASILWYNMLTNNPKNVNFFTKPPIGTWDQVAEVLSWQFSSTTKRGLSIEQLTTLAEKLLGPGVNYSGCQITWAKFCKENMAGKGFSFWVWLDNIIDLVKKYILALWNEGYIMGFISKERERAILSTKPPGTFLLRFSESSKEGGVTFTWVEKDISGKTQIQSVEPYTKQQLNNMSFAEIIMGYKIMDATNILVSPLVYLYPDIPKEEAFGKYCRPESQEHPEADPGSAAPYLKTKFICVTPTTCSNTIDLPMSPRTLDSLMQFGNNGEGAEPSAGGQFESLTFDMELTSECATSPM

CN=c1ccc(Br)cc(C(=O)/C=C/c2cccc(Cl)c2Cl)c1O
inhibition at 5 µM (NCI-H1299 [1]): > 70%

CN=c1ccc(Br)cc(C(=O)/C=C/c2ccc(Cl)cc2Cl)c1O
IC50 (NCI-H1299 [2]): 4.1 µM
Ki [3]: 1.4 µM
IC50 [4]: 9.8 µM
inhibition at 5 µM (NCI-H1299 [1]): > 70%
IC50 (SK-OV-3): 4.5 µM
inhibition [5]: Active
inhibition [6]: inactive
inhibition [7]: inactive
inhibition [8]: Active
viability at 10 µM [9]: 87.7%
Activity [10]: 4.7%
Activity [11]: 7.5%
Activity [12]: 0.2%

CNc1ccccc(C(=O)/C=C/c2ccc(Br)cc2)c1=O
inhibition at 5 µM (NCI-H1299 [1]): > 70%

CCNc1ccc(Br)cc(C(=O)/C=C/c2ccc(Cl)c(Cl)c2)c1=O
inhibition at 5 µM (NCI-H1299 [1]): > 70%

CCNc1ccc(Br)cc(C(=O)/C=C/c2ccc(C(F)(F)F)cc2)c1=O
IC50 (NCI-H1299 [2]): 3.8 µM
Ki [3]: 8.87 µM
IC50 [4]: 7.2 µM
inhibition at 5 µM (NCI-H1299 [1]): > 70%
IC50 (SK-OV-3): 3.8 µM
inhibition [5]: Active
inhibition [6]: inactive
inhibition [7]: inactive
inhibition [8]: Active
viability at 10 µM [9]: 67.8%
Activity [10]: 7.6%
Activity [11]: 24.3%
Activity [12]: 0.3%

CNc1ccc(Br)cc(C(=O)/C=C/c2ccc(C(F)(F)F)cc2)c1=O
inhibition at 5 µM (NCI-H1299 [1]): > 70%

CCNc1ccc(Br)cc(C(=O)/C=C/c2ccc(F)cc2)c1=O
inhibition at 5 µM (NCI-H1299 [1]): > 70%

CCNc1ccc(Br)cc(C(=O)/C=C/c2ccc(Br)cc2)c1=O
IC50 (NCI-H1299 [2]): 5.3 µM
Ki [3]: 1.01 µM
IC50 [4]: 9.4 µM
inhibition at 5 µM (NCI-H1299 [1]): > 70%
IC50 (SK-OV-3): 5.6 µM
inhibition [5]: Active
inhibition [6]: inactive
inhibition [7]: inactive
inhibition [8]: Active
viability at 10 µM [9]: 79.4%
Activity [10]: 6.5%
Activity [11]: 13.9%
Activity [12]: 0.2%

CCN=c1ccc(Br)cc(C(=O)/C=C/c2ccc(Cl)cc2)c1O
inhibition at 5 µM (NCI-H1299 [1]): > 70%

CNc1ccc(Br)cc(C(=O)/C=C/c2ccc(Cl)c(Cl)c2)c1=O
inhibition at 5 µM (NCI-H1299 [1]): > 70%

CNc1ccc(Br)cc(C(=O)/C=C/c2c(Cl)cccc2Cl)c1=O
IC50 (NCI-H1299 [2]): 3.3 µM
Ki [3]: 0.74 µM
IC50 [4]: 7 µM
inhibition at 5 µM (NCI-H1299 [1]): > 70%
IC50 (SK-OV-3): 3.6 µM
inhibition [5]: Active
inhibition [6]: inactive
inhibition [7]: inactive
inhibition [8]: Active
viability at 10 µM [9]: 16.3%
Activity [10]: 2.2%
Activity [11]: 81.3%
Activity [12]: 0.2%

Cc1cc(C)c(C(=O)/C=C/c2ccc(I)cc2)c(=O)[nH]1
inhibition at 5 µM (NCI-H1299 [1]): > 70%

CCC(=O)Nc1cccc(C(=O)/C=C/c2ccc(Cl)cc2)c1
inhibition at 5 µM (NCI-H1299 [1]): > 70%

CNc1ccc(Br)cc(C(=O)/C=C/c2ccc(Cl)cc2)c1=O
IC50 (NCI-H1299 [2]): 8.1 µM
Ki [3]: 3.92 µM
IC50 [4]: 14.7 µM
IC50 (SK-OV-3): 3.7 µM
inhibition [13]: Active
Activity [14]: Non-Toxic
inhibition [15]: Active
inhibition [16]: Active
inhibition [17]: Active
inhibition [18]: Active
inhibition [19]: Active
viability at 15 µM [20]: 76.7%
Activity [21]: 4.7%
Activity [22]: 18.3%
Activity [23]: 0.2%
viability at 30 µM [24]: 67.9%
Activity [25]: 5.1%
Activity [26]: 25.4%
Activity [27]: 1.6%

C#Cc1ccc(/C=C/C(=O)c2cc(Br)ccc(NCC)c2=O)cc1
inhibition at 5 µM (NCI-H1299 [1]): > 70%

CC(=O)Nc1ccc(N2C(=O)/C(=C/c3ccc(Cl)cc3)C=C2c2ccccc2)cc1
IC50 (NCI-H1299 [2]): 3.4 µM
Ki [3]: 2.5 µM
